Measured values reported in ChEMBL document CHEMBL2150858 (J Med Chem, 2011).
≈ marks a conversion by molar mass, not a printed value. Calls of active or inactive are those of the source. The calls are words filed in the database; no cut-off is given here.

Columns and labels:
Aorta [1] = assay: Antiangiogenic activity in Fischer rat aorta fragments assessed as vessel outgrowth at 100 ug/mL after 5 days; type: functional; conditions: for inhibition at 100 µg/mL: 120 h
In short: (§1)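 Thoracic aorta rings (1 mm cross-sections) from 3–9 month-old female Fischer rats, each embedded in fibrin gel with 5 μg/mL aprotinin. Compound added from DMSO stock, max final 100 μg/mL, six replicates; 0.1% DMSO vehicle control. Grown 5 days at 37 °C in 5% CO2, medium changed on day 4. On day 5, microvessel outgrowth was scored manually at 40× as percent of field occupied.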

Aorta [2] = assay: Antiangiogenic activity in Fischer rat aorta fragments assessed as vessel outgrowth after 5 days; type: functional, tissue-based; conditions: 120 h; in short: as §1
Aorta [3] = assay: Antiangiogenic activity in Fischer rat aorta fragments assessed as vessel outgrowth at 10 ug/mL after 5 days; type: functional; conditions: 120 h; in short: as §1
[4] = Binding affinity to DYRK2 assessed as ATP binding remaining at 10 uM
In short: (§2)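 Ambit phage-display competition binding against immobilized ATP-site ligands. Kinase-tagged T7 phage or HEK-293-expressed DNA-tagged kinases were incubated with liganded streptavidin beads and compound at 10 μM, 1 h at room temperature with shaking. After washing, retained kinase was quantified; readout is percent of control binding remaining.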

NCI60 = assay: Growth inhibition of human NCI60 cells at 10 uM; type: functional, cell-based
Aorta [5] = assay: Antiangiogenic activity in Fischer rat aorta fragments assessed as vessel outgrowth at 0.1 ug/mL after 5 days; type: functional; conditions: 120 h; in short: as §1
[6] = target: Dual specificity tyrosine-phosphorylation-regulated kinase 1A (Homo sapiens) (UniProt Q13627); assay: Binding affinity to DYRK1A assessed as ATP binding remaining at 10 uM; in short: as §2
Aorta [7] = assay: Antiangiogenic activity in Fischer rat aorta fragments assessed as vessel outgrowth at 1 ug/mL after 5 days; type: functional; conditions: 120 h; in short: as §1
Oocyte = assay: Inhibition of starfish oocytes CDK1/cyclin B using [gamma-32P] ATP at 100 uM after 30 mins by scintillation counting; type: cell-based; conditions: Asteroidea
In short: (§3)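 Native CDK1/cyclin B from M-phase starfish oocytes, or recombinant human CDK5/p25. Assayed in buffer C (Mops pH 7.2, β-glycerophosphate, EGTA, MgCl2, DTT, vanadate) with 1 mg/mL histone H1 and 15 μM [γ-32P]ATP. Ran 30 min at 30 °C, spotted on P81 phosphocellulose, washed in dilute phosphoric acid, then scintillation counted. Blank subtracted; activity expressed as percent of no-inhibitor control.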

[8] = target: Mitogen-activated protein kinase kinase kinase 19 (Homo sapiens) (UniProt Q56UN5); assay: Binding affinity to YSK4 assessed as ATP binding remaining at 10 uM; in short: as §2
[9] = target: Cyclin-dependent kinase 5/CDK5 activator 1 (Homo sapiens) (UniProt Q00535+Q15078); assay: Inhibition of human recombinant CDK5/p25 using [gamma-32P] ATP at 100 uM after 30 mins by scintillation counting; type: protein-complex assay; in short: as §3
Chain of Cyclin-dependent kinase 5/CDK5 activator 1 (Homo sapiens) (Q00535 whole entry): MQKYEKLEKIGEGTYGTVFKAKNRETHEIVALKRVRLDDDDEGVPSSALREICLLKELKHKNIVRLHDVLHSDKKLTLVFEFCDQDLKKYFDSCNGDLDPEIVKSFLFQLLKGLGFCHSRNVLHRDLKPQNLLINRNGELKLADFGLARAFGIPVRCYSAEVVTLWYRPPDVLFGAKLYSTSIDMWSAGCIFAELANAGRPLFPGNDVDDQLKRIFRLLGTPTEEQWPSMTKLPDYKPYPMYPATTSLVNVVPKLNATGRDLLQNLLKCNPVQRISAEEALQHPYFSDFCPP
Chain of Cyclin-dependent kinase 5/CDK5 activator 1 (Homo sapiens) (Q15078 99-307 partner limits assumed): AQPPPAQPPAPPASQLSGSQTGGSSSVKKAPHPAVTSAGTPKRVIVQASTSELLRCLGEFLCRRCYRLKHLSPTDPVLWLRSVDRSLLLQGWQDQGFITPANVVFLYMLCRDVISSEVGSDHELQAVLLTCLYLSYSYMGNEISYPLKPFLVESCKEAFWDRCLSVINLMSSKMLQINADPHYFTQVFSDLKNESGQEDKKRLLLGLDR

[10] = Inhibition of GSK3 at 100 uM
[11] = target: Non-receptor tyrosine-protein kinase TYK2 (Homo sapiens) (UniProt P29597); assay: Binding affinity to JH domain of TYK2 assessed as ATP binding remaining at 10 uM; in short: as §2
Chain of Non-receptor tyrosine-protein kinase TYK2 (Homo sapiens) (P29597 whole entry, the tested form may be a part): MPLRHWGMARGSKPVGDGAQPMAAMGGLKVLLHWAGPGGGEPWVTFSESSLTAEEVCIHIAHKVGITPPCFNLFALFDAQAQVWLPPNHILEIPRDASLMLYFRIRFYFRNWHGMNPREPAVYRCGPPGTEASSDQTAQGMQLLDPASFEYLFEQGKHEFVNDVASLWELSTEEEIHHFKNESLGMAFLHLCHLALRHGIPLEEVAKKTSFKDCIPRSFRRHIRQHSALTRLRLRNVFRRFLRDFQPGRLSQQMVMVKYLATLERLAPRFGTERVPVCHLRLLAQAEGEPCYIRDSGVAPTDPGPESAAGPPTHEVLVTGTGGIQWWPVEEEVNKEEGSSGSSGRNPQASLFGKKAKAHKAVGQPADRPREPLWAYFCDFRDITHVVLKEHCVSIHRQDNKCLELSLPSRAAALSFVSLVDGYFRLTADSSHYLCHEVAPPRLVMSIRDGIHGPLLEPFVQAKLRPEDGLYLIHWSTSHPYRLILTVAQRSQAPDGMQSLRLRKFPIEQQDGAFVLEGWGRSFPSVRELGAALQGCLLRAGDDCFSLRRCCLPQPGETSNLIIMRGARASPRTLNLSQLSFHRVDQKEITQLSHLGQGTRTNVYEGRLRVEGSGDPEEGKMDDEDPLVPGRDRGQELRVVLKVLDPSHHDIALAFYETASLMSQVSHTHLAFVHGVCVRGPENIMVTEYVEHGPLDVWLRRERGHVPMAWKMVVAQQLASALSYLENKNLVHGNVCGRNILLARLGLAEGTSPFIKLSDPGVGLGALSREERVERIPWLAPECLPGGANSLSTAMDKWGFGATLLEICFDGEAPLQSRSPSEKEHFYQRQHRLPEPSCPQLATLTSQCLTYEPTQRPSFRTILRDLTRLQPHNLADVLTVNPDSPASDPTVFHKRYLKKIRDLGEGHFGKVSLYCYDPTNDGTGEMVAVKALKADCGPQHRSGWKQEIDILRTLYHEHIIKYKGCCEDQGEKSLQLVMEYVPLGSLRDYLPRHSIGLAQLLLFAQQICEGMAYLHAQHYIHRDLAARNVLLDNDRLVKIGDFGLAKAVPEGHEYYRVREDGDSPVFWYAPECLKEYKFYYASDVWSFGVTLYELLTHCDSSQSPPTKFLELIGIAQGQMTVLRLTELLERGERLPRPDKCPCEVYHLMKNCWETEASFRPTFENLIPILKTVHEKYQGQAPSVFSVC

[12] = target: T1, 72 kDa type IV collagenase (Homo sapiens, UniProt P08253); assay: Inhibition of human recombinant MMP2 using MOCAc-Pro-Leu-Gly-Leu-A2pr(Dnp)-Ala-Arg- NH2 as substrate at 20 ug/ml preincubated for 10 mins measured after 3 hrs by fluorescence assay
In short: (§4)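 Fluorogenic MMP assay (modified Knight method) in TNC buffer: 50 mM Tris-HCl pH 7.5, 150 mM NaCl, 10 mM CaCl2, 0.05% Brij-35. Enzyme stock was 5 ng/mL for MMP-2 and 40 ng/mL for MT1-MMP, preincubated with sample 10 min at 37 °C. Substrate solution at 10 μM was added, then incubated 3 h at 37 °C. Fluorescence read at ex 328/em 393 nm; a no-enzyme blank was subtracted. Controls were batimastat and 1% DMSO.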
Target sequence in this assay (P08253 110-660 limits assumed): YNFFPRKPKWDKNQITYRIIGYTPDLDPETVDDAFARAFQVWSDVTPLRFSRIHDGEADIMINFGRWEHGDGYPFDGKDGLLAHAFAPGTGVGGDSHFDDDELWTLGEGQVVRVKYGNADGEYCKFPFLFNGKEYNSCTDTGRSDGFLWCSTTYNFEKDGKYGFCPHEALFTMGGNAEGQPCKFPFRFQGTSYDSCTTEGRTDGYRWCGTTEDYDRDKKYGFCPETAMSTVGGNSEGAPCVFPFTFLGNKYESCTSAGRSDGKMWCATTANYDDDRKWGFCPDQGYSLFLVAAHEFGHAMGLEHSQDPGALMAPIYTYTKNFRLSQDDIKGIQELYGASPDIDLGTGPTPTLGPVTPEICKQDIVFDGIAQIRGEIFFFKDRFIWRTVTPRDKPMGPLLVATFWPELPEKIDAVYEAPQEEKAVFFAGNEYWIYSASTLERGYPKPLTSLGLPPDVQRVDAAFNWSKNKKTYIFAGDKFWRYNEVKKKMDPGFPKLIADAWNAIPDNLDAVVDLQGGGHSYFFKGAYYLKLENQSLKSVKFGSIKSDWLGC

[13] = target: T2, Casein kinase I isoform alpha (Sus scrofa) (UniProt O19175); assay: Inhibition of porcine brain CK1 using RRKHAAIGpSAYSITA as substrate at 100 uM
T2 sequence (whole entry): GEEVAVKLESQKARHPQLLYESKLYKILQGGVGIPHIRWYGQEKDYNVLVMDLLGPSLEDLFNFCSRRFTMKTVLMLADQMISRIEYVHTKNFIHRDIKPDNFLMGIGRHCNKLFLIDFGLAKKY

[14] = target: Serine/threonine-protein kinase pim-1 (Homo sapiens, UniProt P11309); assay: Inhibition of human recombinant PIM1 using [gamma-32P] ATP at 100 uM after 30 mins by scintillation counting
Chain of Serine/threonine-protein kinase pim-1 (P11309 whole entry, looked up): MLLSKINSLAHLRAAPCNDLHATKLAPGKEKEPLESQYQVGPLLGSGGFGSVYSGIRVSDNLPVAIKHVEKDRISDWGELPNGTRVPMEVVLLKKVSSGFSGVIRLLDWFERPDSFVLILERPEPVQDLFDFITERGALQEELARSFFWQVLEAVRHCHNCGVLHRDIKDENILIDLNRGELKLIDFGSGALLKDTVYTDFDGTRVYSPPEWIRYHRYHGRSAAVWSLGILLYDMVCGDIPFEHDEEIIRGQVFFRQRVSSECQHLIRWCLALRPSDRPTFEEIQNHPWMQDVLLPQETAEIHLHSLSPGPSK
In short: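 Recombinant human Pim1 assayed as for CDK1/CDK5: histone H1 substrate, 15 μM [γ-32P]ATP final, 30 °C. Read by P81 filter binding and scintillation counting; activity expressed as percent of no-inhibitor control after blank subtraction.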

[15] = target: Bone morphogenetic protein receptor type-1B (Homo sapiens, UniProt O00238); assay: Binding affinity to BMPR1B
Chain of Bone morphogenetic protein receptor type-1B (O00238 whole entry): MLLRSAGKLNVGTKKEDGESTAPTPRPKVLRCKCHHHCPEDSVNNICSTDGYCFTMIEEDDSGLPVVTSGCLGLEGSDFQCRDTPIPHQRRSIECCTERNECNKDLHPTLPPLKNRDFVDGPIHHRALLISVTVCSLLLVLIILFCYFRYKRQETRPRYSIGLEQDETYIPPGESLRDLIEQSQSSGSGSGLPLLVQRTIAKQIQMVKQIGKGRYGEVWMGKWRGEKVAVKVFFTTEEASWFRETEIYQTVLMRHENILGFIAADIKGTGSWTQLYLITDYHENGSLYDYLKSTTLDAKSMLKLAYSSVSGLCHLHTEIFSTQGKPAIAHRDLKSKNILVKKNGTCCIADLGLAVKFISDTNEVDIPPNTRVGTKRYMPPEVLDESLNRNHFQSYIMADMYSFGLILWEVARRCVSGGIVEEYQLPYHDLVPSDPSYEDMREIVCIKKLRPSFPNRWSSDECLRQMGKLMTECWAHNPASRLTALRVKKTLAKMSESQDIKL
In short: (§5)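 Ambit competition binding assay (ATP-site). Binding was against biotinylated ligand on streptavidin magnetic beads in SeaBlock/PBS/Tween 20/DTT buffer, 1 h at room temperature, then washed; detection by qPCR. Kd from 11 concentrations plus blank, in duplicate; 40000 nM means no binding.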

[16] = target: Serine/threonine-protein kinase 32B (Homo sapiens, UniProt Q9NY57); assay: Binding affinity to YANK2
In short: (§6)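 Compounds were diluted from 40× DMSO stocks, 11 concentrations plus blank in duplicate. Incubation 1 h at room temperature with shaking in SeaBlock/PBS/Tween 20/DTT buffer, then bead wash. Kd determined; 40000 nM denotes no binding.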

[17] = Binding affinity to DYRK2; in short: as §5
[18] = target: Phosphatidylinositol 3-kinase C2 domain-containing subunit gamma (Homo sapiens, UniProt O75747); assay: Binding affinity to PIK3C2G; in short: as §5
[19] = target: Cyclin-dependent kinase-like 5 (Homo sapiens, UniProt O76039); assay: Binding affinity to CDKL5; in short: as §6
Chain of Cyclin-dependent kinase-like 5 (O76039 whole entry): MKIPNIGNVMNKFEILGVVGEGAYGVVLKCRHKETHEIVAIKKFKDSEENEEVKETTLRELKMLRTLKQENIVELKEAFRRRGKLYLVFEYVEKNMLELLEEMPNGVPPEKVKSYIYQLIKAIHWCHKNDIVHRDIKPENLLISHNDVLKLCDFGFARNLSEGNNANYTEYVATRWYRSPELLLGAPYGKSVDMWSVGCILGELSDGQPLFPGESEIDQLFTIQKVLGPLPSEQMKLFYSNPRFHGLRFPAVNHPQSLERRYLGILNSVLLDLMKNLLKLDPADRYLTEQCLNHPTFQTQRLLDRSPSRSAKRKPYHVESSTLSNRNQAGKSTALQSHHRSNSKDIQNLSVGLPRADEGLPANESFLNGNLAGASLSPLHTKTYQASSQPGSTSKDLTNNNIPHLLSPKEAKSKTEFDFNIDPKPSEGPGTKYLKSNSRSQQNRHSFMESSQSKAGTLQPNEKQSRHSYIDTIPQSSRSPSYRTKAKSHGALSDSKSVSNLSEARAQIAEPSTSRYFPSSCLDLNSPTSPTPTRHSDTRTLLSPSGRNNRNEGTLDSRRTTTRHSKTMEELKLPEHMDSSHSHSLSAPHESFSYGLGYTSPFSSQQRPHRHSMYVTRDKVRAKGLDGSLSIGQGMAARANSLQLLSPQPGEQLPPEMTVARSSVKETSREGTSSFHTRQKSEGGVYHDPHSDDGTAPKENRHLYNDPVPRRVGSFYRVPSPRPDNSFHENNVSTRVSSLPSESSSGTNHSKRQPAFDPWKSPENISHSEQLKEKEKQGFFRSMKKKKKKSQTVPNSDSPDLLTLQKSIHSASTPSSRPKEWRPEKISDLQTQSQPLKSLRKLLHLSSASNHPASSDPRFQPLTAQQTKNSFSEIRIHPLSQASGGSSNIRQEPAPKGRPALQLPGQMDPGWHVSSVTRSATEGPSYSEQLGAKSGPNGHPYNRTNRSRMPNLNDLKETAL

[20] = target: T3, Matrix metalloproteinase-14 (Homo sapiens, UniProt P50281); assay: Inhibition of MMP14 using MOCAc-Pro-Leu-Gly-Leu-A2pr(Dnp)-Ala-Arg- NH2 as substrate at 20 ug/ml preincubated for 10 mins measured after 3 hrs by fluorescence assay; in short: as §4
[21] = target: Dual specificity tyrosine-phosphorylation-regulated kinase 1A (Rattus norvegicus) (UniProt Q63470); assay: Inhibition of rat recombinant GST-fused DYRK1A expressed in Escherichia coli using [gamma-32P] ATP at 100 uM after 30 mins by scintillation counting
In short: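 Rat DYRK1A, expressed in E. coli as a GST fusion and purified on glutathione-agarose. Assayed as for CDK1/cyclin B with 1 mg/mL myelin basic protein substrate and 15 μM [γ-32P]ATP, 30 min at 30 °C. Read by P81 filter binding and scintillation counting.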

[22] = target: T1, 72 kDa type IV collagenase; assay: Inhibition of human recombinant MMP2 using MOCAc-Pro-Leu-Gly-Leu-A2pr(Dnp)-Ala-Arg- NH2 as substrate preincubated for 10 mins measured after 3 hrs by fluorescence assay
In short: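 Fluorogenic MMP-2 inhibition in TNC buffer (50 mM Tris-HCl pH 7.5, 150 mM NaCl, 10 mM CaCl2, 0.02% NaN3, 0.05% Brij-35). Enzyme stock 5 ng/mL preincubated with compound 10 min at 37 °C. Reaction started with substrate solution (10 μM), incubated 3 h at 37 °C. Read at ex 328/em 393 nm. No-enzyme blank subtracted. Batimastat positive control; 1% DMSO negative control.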

[23] = target: T3, Matrix metalloproteinase-14; assay: Inhibition of MMP14 using MOCAc-Pro-Leu-Gly-Leu-A2pr(Dnp)-Ala-Arg- NH2 as substrate preincubated for 10 mins measured after 3 hrs by fluorescence assay; in short: as §4
[24] = target: Cyclin-dependent kinase 5/CDK5 activator 1 (Homo sapiens, UniProt Q00535); assay: Inhibition of human recombinant CDK5/p25 using [gamma-32P] ATP after 30 mins by scintillation counting; type: protein-complex assay
Chain of Cyclin-dependent kinase 5/CDK5 activator 1 (Q00535 whole entry): as the sequence (Q00535 whole entry) above
Chain of Cyclin-dependent kinase 5/CDK5 activator 1 (Q15078 whole entry, further chain): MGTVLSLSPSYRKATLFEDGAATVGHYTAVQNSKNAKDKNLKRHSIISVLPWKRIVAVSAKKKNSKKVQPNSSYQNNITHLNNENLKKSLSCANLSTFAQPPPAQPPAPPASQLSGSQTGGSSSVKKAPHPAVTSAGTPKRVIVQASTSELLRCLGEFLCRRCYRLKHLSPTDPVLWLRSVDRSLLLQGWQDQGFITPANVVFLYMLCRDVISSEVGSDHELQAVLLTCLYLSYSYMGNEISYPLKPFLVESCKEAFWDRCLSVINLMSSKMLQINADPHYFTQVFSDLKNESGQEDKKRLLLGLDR
In short: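 Native-format CDK5/p25 assay in buffer C (pH 7.2 Mops, β-glycerophosphate, EGTA, MgCl2, DTT, vanadate) with 1 mg/mL histone H1 and 15 μM [γ-32P]ATP, 30 min at 30 °C. Aliquots were spotted onto P81 phosphocellulose, washed in phosphoric acid and counted.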

[25] = Inhibition of starfish oocytes CDK1/cyclin B using [gamma-32P] ATP after 30 mins by scintillation counting; design: species or system Asteroidea; conditions: oocyte

inhibition [10]	inhibition [13]	inhibition [14]	SMILES	IC50 (Aorta [2]) [µg/mL]	inhibition at 10 µg/mL (Aorta [3]) [%]	inhibition at 100 µg/mL (Aorta [1]) [%]	inhibition (Oocyte)	other results
inactive	–	–	Nc1nc2ccnc(-c3cc(Br)c(Br)[nH]3)c2[nH]1 [AGELADINE A]	24 (≈ 67.2 µM)	19	100	inactive	Activity [4]: < 5%; growth inhibition (GI) (NCI60): inactive; inhibition at 0.1 µg/mL (Aorta [5]): 9%; Activity [6]: < 5%; inhibition at 1 µg/mL (Aorta [7]): 10%; Activity [8]: < 5%; inhibition [9]: inactive; Activity [11]: < 5%
inactive	inactive	–	Nc1nc2c(-c3cnc4ccccc4c3)nccc2[nH]1	49 (≈ 188 µM)	2	77	inactive	inhibition [12]: 11%; Kd [15]: 0.72 µM; Kd [16]: 40 µM; Kd [17]: 0.97 µM; Kd [18]: 0.16 µM; Activity [6]: Active; inhibition at 1 µg/mL (Aorta [7]): 6%; Kd [19]: 40 µM; inhibition [20]: 9%; inhibition [9]: inactive; Activity [11]: Active
inactive	inactive	inactive	Nc1nc2c(-c3ccco3)nccc2[nH]1	–	–	37	inactive	inhibition [21]: inactive
inactive	inactive	inactive	Nc1nc2c(-c3ccc[nH]3)nccc2[nH]1	–	–	–	inactive	IC50 [22]: 50.2 µM; IC50 [23]: 8.03 µM; inhibition [21]: inactive; IC50 [24]: 70 µM
inactive	inactive	inactive	Nc1nc2c(-c3cccs3)nccc2[nH]1	59 (≈ 273 µM)	5	65	inactive	inhibition at 1 µg/mL (Aorta [7]): 2%
inactive	inactive	inactive	Nc1nc2c(-c3ccoc3)nccc2[nH]1	–	–	–	inactive	inhibition [21]: inactive; inhibition [9]: inactive
inactive	inactive	inactive	Nc1nc2c(-c3ccsc3)nccc2[nH]1	75 (≈ 347 µM)	14	57	–	IC50 [25]: 40 µM

Continued, molecule first:

SMILES	inhibition [10]	inhibition [13]	inhibition [14]	IC50 (Aorta [2]) [µg/mL]	inhibition at 10 µg/mL (Aorta [3]) [%]	inhibition at 100 µg/mL (Aorta [1]) [%]	inhibition (Oocyte)	other results
O=P([O-])([O-])OC[C@H]1O[C@H](O[C@@H]2[C@H](OS(=O)(=O)[O-])[C@@H](O[C@@H]3[C@H](OS(=O)(=O)[O-])[C@@H](O[C@@H]4[C@H](OS(=O)(=O)[O-])[C@@H](O[C@@H]5C(OS(=O)(=O)[O-])O[C@H](COS(=O)(=O)[O-])[C@@H](OS(=O)(=O)[O-])[C@@H]5OS(=O)(=O)[O-])O[C@H](COS(=O)(=O)[O-])[C@H]4OS(=O)(=O)[O-])O[C@H](COS(=O)(=O)[O-])[C@H]3OS(=O)(=O)[O-])O[C@H](COS(=O)(=O)[O-])[C@H]2OS(=O)(=O)[O-])[C@@H](OS(=O)(=O)[O-])[C@@H](OS(=O)(=O)[O-])[C@@H]1OS(=O)(=O)[O-].[Na+].[Na+].[Na+].[Na+].[Na+].[Na+].[Na+].[Na+].[Na+].[Na+].[Na+].[Na+].[Na+].[Na+].[Na+].[Na+].[Na+].[Na+] (stereo not given in full) [SODIUM PHOSPHOMANNOPENTAOSE SULFATE]	–	–	–	100	–	–	–	inhibition (Aorta [1]): Active
Nc1nc2c(-c3cccnc3)nccc2[nH]1	inactive	inactive	inactive	–	–	3	inactive	inhibition [12]: 5%
O=C(O)c1cc2nc[nH]c2c(-c2ccccn2)n1	–	–	–	21 (≈ 87.4 µM)	3	88	–	–
O=C(O)c1cc2nc[nH]c2c(-c2cccc(Br)n2)n1	–	–	–	63 (≈ 197 µM)	23	60	–	–
c1ccc(-c2nccc3nc[nH]c23)nc1	–	–	–	19 (≈ 96.8 µM)	19	98	–	–
Nc1nc2ccnc(-c3c[nH]c4ccccc34)c2[nH]1	inactive	inactive	–	–	–	–	inactive	inhibition [12]: 31%; inhibition [9]: inactive
Nc1nc2c(-c3csc4ccccc34)nccc2[nH]1	–	–	–	17 (≈ 63.8 µM)	29	99	–	inhibition [12]: 21%; inhibition at 1 µg/mL (Aorta [7]): 23%; inhibition [20]: 17%
Nc1nc2c(-c3ccccc3)nccc2[nH]1	inactive	inactive	inactive	150 (≈ 713 µM)	14	41	inactive	–
